Results from different studies.
Each line is one published result; the experiments were not run side by side.
Effect on: cell growth or viability

C[C@]12CC[C@H](O)CC1=CC[C@@H]1[C@@H]2CC[C@]2(C)C(n3cnc4ccccc43)=CC[C@@H]12 — IC50 (LAPC4; MTT; 7 days): 4 µM
CCCCN(CCCC)C(=O)c1ncn2c(=O)n(C)nnc12 — IC50 (U-118-MG; resazurin; 7 days): 62 µM
COc1cc(/C=C/C(=O)/C=C/c2c(C)nn(-c3cccc([N+](=O)[O-])c3)c2Cl)cc(OC)c1OC — IC50 (LLC-PK1; MTT; 72 h): 5.93 µM
Cc1[nH]c(/C=C2\C(=O)Nc3ccc(S(=O)(=O)N(C)c4cccc(Cl)c4)cc32)c(C)c1C(=O)N1CCN(C)CC1 — IC50 (RD; 72 h): 2.11 µM
O=C(/C=C/c1ccc(O)c(O)c1)O[C@@H]1C[C@](O)(C(=O)O)C[C@@H](O)[C@H]1O — IC50 (RD; WST-1; 48 h): 30.1 µM
CS(=O)(=O)c1ccc(-n2cc(/C=N/N=c3\[nH]c(-c4ccc([N+](=O)[O-])cc4)cs3)c(-c3ccc(Br)cc3)n2)cc1 — IC50 (F180; MTT; 48 h): 71.8 µM
CC(C)c1cc(C(=O)N2Cc3ccccc3C2)c(O)c2c1C(=O)C(F)C2 (stereo not drawn) — IC50 (UMUC3; ATP luminescence; 72 h): 69.9 µM
COc1cc(Nc2nccc(-c3cnn4nc(OC)ccc34)n2)cc(C(F)(F)F)c1 — IC50 (U-118-MG; ATP luminescence): 0.12 µM
CC(C)c1cc(C(=O)N2Cc3ccccc3C2)c(O)c2c1C=CC2 — IC50 (UMUC3; ATP luminescence; 72 h): 59.4 µM
COc1cc(/C=C/C(=O)/C=C/c2c(C)nn(-c3cccc([N+](=O)[O-])c3)c2Cl)cc(OC)c1O — IC50 (LLC-PK1; MTT; 72 h): 15.4 µM
CC(C)c1cc(C(=O)N2Cc3ccccc3C2)c(O)c2c1C(=O)C(F)(F)C2 — IC50 (UMUC3; ATP luminescence; 72 h): > 100 µM
COc1cc(/C=C/C(=O)/C=C/c2cn(-c3ccccc3)nc2-c2ccccc2)cc(OC)c1O — IC50 (LLC-PK1; MTT; 72 h): 10.2 µM
CC(C)c1cc(C(=O)N2Cc3ccccc3C2)c(O)c2ccoc12 — IC50 (UMUC3; ATP luminescence; 72 h): 71.6 µM
CS(=O)(=O)c1ccc(-n2cc(C=N/N=c3\[nH]c(-c4ccc(Br)cc4)cs3)c(-c3ccc([N+](=O)[O-])cc3)n2)cc1 — IC50 (F180; MTT; 48 h): 36.6 µM
CNC(=O)c1cc(Oc2ccc(NC(=O)Nc3ccc(Cl)c(C(F)(F)F)c3)cc2)ccn1 — IC50 (Swiss-3T3; SRB): 0.427 µM
CC(C)c1cc(C(=O)N2Cc3ccccc3C2)c(O)c2c1CC=C2 — IC50 (UMUC3; ATP luminescence; 72 h): 51.3 µM
CN1/C(=N/c2ccc(Cl)cc2)c2cc(C(N)=O)nc3c(N)c(Cl)c(N)c1c23 — IC50 (HCC44): 23.2 µM
COc1ccc(/C=C/C(=O)/C=C/c2c(C)nn(-c3cccc([N+](=O)[O-])c3)c2Cl)cc1OC — IC50 (LLC-PK1; MTT; 72 h): 21 µM
CNC(=O)c1ccc(N2C(=S)N(c3cnc(C#N)c(C(F)(F)F)c3)C(=O)C23CCC3)cc1F — IC50 (LAPC4; ATP luminescence; 6 days): 1.1 µM
Cn1nnc2c(C(=O)N3CCCC3)ncn2c1=O — IC50 (U-118-MG; resazurin; 7 days): 136 µM
CC1(C)CC[C@]2(C)CC[C@]3(C)C(=CC[C@@H]4[C@@]5(C)CC[C@H](O)C(C)(C)[C@@H]5CC[C@]43C)[C@@H]2C1 — IC50 (RD; WST-1; 48 h): 93.7 µM
COc1cc([C@@H]2c3cc4c(cc3[C@@H](O[C@@H]3O[C@@H]5CO[C@@H](C)O[C@H]5[C@H](O)[C@H]3O)[C@H]3COC(=O)[C@H]23)OCO4)cc(OC)c1O — IC50 (Caco-2; MTS; 24 h): 21.8 µM
CC(C)C[C@H](NC(=O)[C@H](Cc1ccccc1)NC(=O)c1cnccn1)B(O)O — IC50 (LoVo; ATP luminescence): 0.015 µM
COc1ccc(-c2nn(-c3ccc(S(C)(=O)=O)cc3)cc2/C=N/N=c2\[nH]c(-c3ccc(Br)cc3)cs2)cc1 — IC50 (F180; MTT; 48 h): 59.6 µM
COc1cccc2c1C(=O)c1c(O)c3c(c(O)c1C2=O)C[C@@](O)(C(=O)CO)C[C@@H]3O[C@H]1C[C@H](N)[C@H](O)[C@H](C)O1 — IC50 (Caco-2; MTT; 24 h): 12.3 µM
CC(C)c1cc(C(=O)N2Cc3ccccc3C2)c(O)c2c1CCC2=O — IC50 (UMUC3; ATP luminescence; 72 h): > 100 µM
C[C@@H]1[C@H](O)[C@@H](C)/C=C/C=C/C=C/C=C/C=C/C=C/C=C/[C@H](O[C@@H]2O[C@H](C)[C@@H](O)[C@H](N)[C@@H]2O)C[C@@H]2O[C@](O)(C[C@@H](O)C[C@@H](O)[C@H](O)CC[C@@H](O)C[C@@H](O)CC(=O)O[C@H]1C)C[C@H](O)[C@H]2C(=O)O — IC50 (LLC-PK1; neutral red; 48 h): 0.6 µg/mL
CC(C)c1cc(C(=O)N2Cc3ccccc3C2)c(O)c2nc[nH]c12 — IC50 (UMUC3; ATP luminescence; 72 h): 53 µM
COc1cc2c(Oc3ccc(NC(=O)C4(C(=O)Nc5ccc(F)cc5)CC4)cc3F)ccnc2cc1OCCCN1CCOCC1 — IC50 (RD; 72 h): 0.22 µM
O=Cc1ccc(CO)o1 — IC50 (RD; WST-1; 48 h): 60.6 µM
CCN(CC)C(=O)c1ncn2c(=O)n(C)nnc12 — IC50 (U-118-MG; resazurin; 7 days): 80 µM
COc1cccc2c1C(=O)c1c(O)c3c(c(O)c1C2=O)C[C@@](O)(C(=O)CO)C[C@@H]3O[C@H]1C[C@H](N)[C@H](O)[C@H](C)O1 — IC50 (F180; MTT; 48 h): 9.39 µM
Cc1cccc(-n2ncc(Br)c(Br)c2=O)c1 — IC50 (NCI-H2122; resazurin; 96 h): 1.26 µM
